Measured values from ChEMBL document CHEMBL4689842, “EUbOPEN Chemogenomics Library wave 1” (2021).

System: U2OS
Assay: Multiplex assay against U2OS
Type: toxicity, cell-based
Settings: human
Procedure, shortened: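 Live cells were stained at seeding with Hoechst33342, BioTracker Green Microtubule Cytoskeleton Dye, MitoTracker Red and Annexin V Alexa Fluor 680, then imaged on a CQ1 microscope at 37°C and 5% CO2 after compound addition. CellPathfinder machine-learning gating split cells into Hoechst high-intensity objects or normal cells. Normal cells were split into healthy, pyknosed or fragmented nuclei, and pyknosed cells into mitotic or apoptotic. Tubulin, mitochondrial-mass and membrane-permeability phenotypes are per cents of healthy-nucleus cells.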

[1] = 12 h, 1 µM, compound concentration 1 uM, replicate 1
[2] = 12 h, 1 µM, compound concentration 1 uM, replicate 2
[3] = 12 h, 10 µM, compound concentration 10 uM, replicate 1
[4] = 12 h, 10 µM, compound concentration 10 uM, replicate 2
[5] = 24 h, 1 µM, compound concentration 1 uM, replicate 1
[6] = 24 h, 1 µM, compound concentration 1 uM, replicate 2
[7] = 24 h, 10 µM, compound concentration 10 uM, replicate 1
[8] = 24 h, 10 µM, compound concentration 10 uM, replicate 2

For CCN(CC)CCCCNc1ncc2cc(-c3cc(OC)cc(OC)c3)c(NC(=O)NC(C)(C)C)nc2n1 [PD-173074], the “Population Apoptotic (%)” value [1] was 53%, the “Population Fragmented Nuclei (%)” value [1] was 27% and the “Population Healthy Nuclei (%)” value [1] was 4%. The “Population Hoechst High Intensity Objects (%)” value [1] was 56%, the “Population Membrane Permeable-Phenotype (%)” value [1] was 66% and the “Population Mitochondria Different-Phenotype (%)” value [1] was 16%. For the same compound, the “Population Mitotic Cells (%)” value [1] was 46%, the “Population Normal (%)” value [1] was 43% and the “Population Pyknosed Nuclei (%)” value [1] was 67%. The “Population Tubulin-Different-Phenotype (%)” value [1] was 33%, the “Total Cell Count” value [1] was 280 and the “Population Apoptotic (%)” value [2] was 54%. For the same compound, the “Population Fragmented Nuclei (%)” value [2] was 31%, the “Population Healthy Nuclei (%)” value [2] was 11% and the “Population Hoechst High Intensity Objects (%)” value [2] was 55%. For the same compound, the “Population Membrane Permeable-Phenotype (%)” value [2] was 64%, the “Population Mitochondria Different-Phenotype (%)” value [2] was 29% and the “Population Mitotic Cells (%)” value [2] was 45%. For the same compound, the “Population Normal (%)” value [2] was 44%, the “Population Pyknosed Nuclei (%)” value [2] was 57% and the “Population Tubulin-Different-Phenotype (%)” value [2] was 47%. The “Total Cell Count” value [2] was 186, the “Population Fragmented Nuclei (%)” value [3] was 20% and the “Population Healthy Nuclei (%)” value [3] was 52%. For the same compound, the “Population Hoechst High Intensity Objects (%)” value [3] was 19%, the “Population Membrane Permeable-Phenotype (%)” value [3] was 39% and the “Population Mitochondria Different-Phenotype (%)” value [3] was 27%. For the same compound, the “Population Normal (%)” value [3] was 80%, the “Population Pyknosed Nuclei (%)” value [3] was 26% and the “Population Tubulin-Different-Phenotype (%)” value [3] was 92%. For the same compound, the “Total Cell Count” value [3] was 206, the “Population Apoptotic (%)” value [4] was 21% and the “Population Fragmented Nuclei (%)” value [4] was 33%. The “Population Healthy Nuclei (%)” value [4] was 34%, the “Population Hoechst High Intensity Objects (%)” value [4] was 30% and the “Population Membrane Permeable-Phenotype (%)” value [4] was 37%. For the same compound, the “Population Mitochondria Different-Phenotype (%)” value [4] was 51%, the “Population Mitotic Cells (%)” value [4] was 78% and the “Population Normal (%)” value [4] was 69%. For the same compound, the “Population Pyknosed Nuclei (%)” value [4] was 31%, the “Population Tubulin-Different-Phenotype (%)” value [4] was 73% and the “Total Cell Count” value [4] was 129. For the same compound, the “Population Apoptotic (%)” value [5] was 70%, the “Population Fragmented Nuclei (%)” value [5] was 17% and the “Population Healthy Nuclei (%)” value [5] was 8%. For the same compound, the “Population Hoechst High Intensity Objects (%)” value [5] was 60%, the “Population Membrane Permeable-Phenotype (%)” value [5] was 71% and the “Population Mitochondria Different-Phenotype (%)” value [5] was 28%. For the same compound, the “Population Mitotic Cells (%)” value [5] was 29%, the “Population Normal (%)” value [5] was 39% and the “Population Pyknosed Nuclei (%)” value [5] was 74%. The “Population Tubulin-Different-Phenotype (%)” value [5] was 57%, the “Total Cell Count” value [5] was 298 and the “Population Apoptotic (%)” value [6] was 71%. For the same compound, the “Population Fragmented Nuclei (%)” value [6] was 30%, the “Population Healthy Nuclei (%)” value [6] was 15% and the “Population Hoechst High Intensity Objects (%)” value [6] was 63%. The “Population Membrane Permeable-Phenotype (%)” value [6] was 84%, the “Population Mitochondria Different-Phenotype (%)” value [6] was 38% and the “Population Mitotic Cells (%)” value [6] was 28%. The “Population Normal (%)” value [6] was 36%, the “Population Pyknosed Nuclei (%)” value [6] was 53% and the “Population Tubulin-Different-Phenotype (%)” value [6] was 69%. The “Total Cell Count” value [6] was 168, the “Population Apoptotic (%)” value [7] was 35% and the “Population Fragmented Nuclei (%)” value [7] was 16%. For the same compound, the “Population Healthy Nuclei (%)” value [7] was 54%, the “Population Hoechst High Intensity Objects (%)” value [7] was 17% and the “Population Membrane Permeable-Phenotype (%)” value [7] was 20%. For the same compound, the “Population Mitochondria Different-Phenotype (%)” value [7] was 48%, the “Population Mitotic Cells (%)” value [7] was 64% and the “Population Normal (%)” value [7] was 82%. The “Population Pyknosed Nuclei (%)” value [7] was 29%, the “Population Tubulin-Different-Phenotype (%)” value [7] was 74% and the “Total Cell Count” value [7] was 202. The “Population Apoptotic (%)” value [8] was 45%, the “Population Fragmented Nuclei (%)” value [8] was 26% and the “Population Healthy Nuclei (%)” value [8] was 33%. For the same compound, the “Population Hoechst High Intensity Objects (%)” value [8] was 21%, the “Population Membrane Permeable-Phenotype (%)” value [8] was 18% and the “Population Mitochondria Different-Phenotype (%)” value [8] was 52%. For the same compound, the “Population Mitotic Cells (%)” value [8] was 54%, the “Population Normal (%)” value [8] was 78% and the “Population Pyknosed Nuclei (%)” value [8] was 40%. The “Population Tubulin-Different-Phenotype (%)” value [8] was 59% and the “Total Cell Count” value [8] was 113.
In the case of Cc1nc(Nc2n[nH]c3c2CN(C(=O)N[C@H](CN(C)C)c2ccccc2)C3(C)C)c2sccc2n1 [PF-03758309], the “Population Apoptotic (%)” value [1] is reported as 47%, the “Population Fragmented Nuclei (%)” value [1] is reported as 9% and the “Population Healthy Nuclei (%)” value [1] is reported as 79%. The “Population Hoechst High Intensity Objects (%)” value [1] was 2%, the “Population Membrane Permeable-Phenotype (%)” value [1] was 9% and the “Population Mitochondria Different-Phenotype (%)” value [1] was 21%. The “Population Mitotic Cells (%)” value [1] was 52%, the “Population Normal (%)” value [1] was 97% and the “Population Pyknosed Nuclei (%)” value [1] was 11%. For the same compound, the “Population Tubulin-Different-Phenotype (%)” value [1] was 21%, the “Total Cell Count” value [1] was 234 and the “Population Apoptotic (%)” value [2] was 20%. For the same compound, the “Population Fragmented Nuclei (%)” value [2] was 10%, the “Population Healthy Nuclei (%)” value [2] was 78% and the “Population Hoechst High Intensity Objects (%)” value [2] was 15%. For the same compound, the “Population Membrane Permeable-Phenotype (%)” value [2] was 5%, the “Population Mitochondria Different-Phenotype (%)” value [2] was 18% and the “Population Mitotic Cells (%)” value [2] was 80%. For the same compound, the “Population Normal (%)” value [2] was 84%, the “Population Pyknosed Nuclei (%)” value [2] was 10% and the “Population Tubulin-Different-Phenotype (%)” value [2] was 24%. The “Total Cell Count” value [2] was 118, the “Population Apoptotic (%)” value [3] was 53% and the “Population Fragmented Nuclei (%)” value [3] was 16%. The “Population Healthy Nuclei (%)” value [3] was 54%, the “Population Hoechst High Intensity Objects (%)” value [3] was 3% and the “Population Membrane Permeable-Phenotype (%)” value [3] was 18%. The “Population Mitochondria Different-Phenotype (%)” value [3] was 37%, the “Population Mitotic Cells (%)” value [3] was 46% and the “Population Normal (%)” value [3] was 97%. For the same compound, the “Population Pyknosed Nuclei (%)” value [3] was 28%, the “Population Tubulin-Different-Phenotype (%)” value [3] was 75% and the “Total Cell Count” value [3] was 173. The “Population Apoptotic (%)” value [4] was 75%, the “Population Fragmented Nuclei (%)” value [4] was 20% and the “Population Healthy Nuclei (%)” value [4] was 63%. The “Population Hoechst High Intensity Objects (%)” value [4] was 18%, the “Population Membrane Permeable-Phenotype (%)” value [4] was 12% and the “Population Mitochondria Different-Phenotype (%)” value [4] was 59%. For the same compound, the “Population Mitotic Cells (%)” value [4] was 25%, the “Population Normal (%)” value [4] was 81% and the “Population Pyknosed Nuclei (%)” value [4] was 16%. For the same compound, the “Population Tubulin-Different-Phenotype (%)” value [4] was 85%, the “Total Cell Count” value [4] was 112 and the “Population Apoptotic (%)” value [5] was 58%. For the same compound, the “Population Fragmented Nuclei (%)” value [5] was 11%, the “Population Healthy Nuclei (%)” value [5] was 80% and the “Population Hoechst High Intensity Objects (%)” value [5] was 3%. The “Population Membrane Permeable-Phenotype (%)” value [5] was 17%, the “Population Mitochondria Different-Phenotype (%)” value [5] was 19% and the “Population Mitotic Cells (%)” value [5] was 41%. The “Population Normal (%)” value [5] was 96%, the “Population Pyknosed Nuclei (%)” value [5] was 8% and the “Population Tubulin-Different-Phenotype (%)” value [5] was 25%. The “Total Cell Count” value [5] was 292, the “Population Apoptotic (%)” value [6] was 38% and the “Population Fragmented Nuclei (%)” value [6] was 16%. The “Population Healthy Nuclei (%)” value [6] was 71%, the “Population Hoechst High Intensity Objects (%)” value [6] was 13% and the “Population Membrane Permeable-Phenotype (%)” value [6] was 12%. For the same compound, the “Population Mitochondria Different-Phenotype (%)” value [6] was 29%, the “Population Mitotic Cells (%)” value [6] was 61% and the “Population Normal (%)” value [6] was 86%. The “Population Pyknosed Nuclei (%)” value [6] was 12%, the “Population Tubulin-Different-Phenotype (%)” value [6] was 33% and the “Total Cell Count” value [6] was 121. The “Population Apoptotic (%)” value [7] was 78%, the “Population Fragmented Nuclei (%)” value [7] was 25% and the “Population Healthy Nuclei (%)” value [7] was 38%. For the same compound, the “Population Hoechst High Intensity Objects (%)” value [7] was 12%, the “Population Membrane Permeable-Phenotype (%)” value [7] was 44% and the “Population Mitochondria Different-Phenotype (%)” value [7] was 64%. The “Population Mitotic Cells (%)” value [7] was 21%, the “Population Normal (%)” value [7] was 88% and the “Population Pyknosed Nuclei (%)” value [7] was 36%. For the same compound, the “Population Tubulin-Different-Phenotype (%)” value [7] was 88%, the “Total Cell Count” value [7] was 202 and the “Population Apoptotic (%)” value [8] was 85%. The “Population Fragmented Nuclei (%)” value [8] was 19%, the “Population Healthy Nuclei (%)” value [8] was 50% and the “Population Hoechst High Intensity Objects (%)” value [8] was 25%. The “Population Membrane Permeable-Phenotype (%)” value [8] was 38%, the “Population Mitochondria Different-Phenotype (%)” value [8] was 82% and the “Population Mitotic Cells (%)” value [8] was 14%. The “Population Normal (%)” value [8] was 74%, the “Population Pyknosed Nuclei (%)” value [8] was 30% and the “Population Tubulin-Different-Phenotype (%)” value [8] was 82%. For the same compound, the “Total Cell Count” value [8] was 121.
